# In the library only some 4.6% were active in any assay of this set; here they are far more common.
# TAAR1 antagonist – human TAAR1 antagonism; Q96RJ0; CHO RD-HGA16 TAAR1, Fluo-8 calcium fluorescence, antagonist; inhibition, % at 3 µM; 360,000 tested, 1.5% active;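 active = inhibition above a per-plate cutoff, the mean inhibition of test compounds on that plate plus 3 SD, cut at about 49% in these data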;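 note: 0% = DMSO plus EC80 beta-PEA response and 100% = DMSO alone without agonist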
#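 Test system – hTAAR1-expressing CHO RD-HGA16 cells, Gα16-coupled · Also added – β-PEA at EC80 concentration, post-compound challenge · Compound – 3 µM, single point · Incubation – dye loading 75 min at 37 °C, then 30 min room temperature · Measured by – Fluo-8 intracellular calcium dye fluorescence, real-time kinetic reads · Benchmarks – vehicle and agonist controls · Replicates – singlicate, one well per test compound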
# OX1R antag-1 – antagonists of human orexin 1 receptor (OX1R). 330,000 tested, 1.8% active. inhibition, % at 6.6 µM. O43613. OX1R-expressing cells, FRET antagonist read-out; in the data active = inhibition mostly above about 38%, no sharp cut-off; inactive = mostly below about 40%;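 note: 0% = agonist challenge alone and 100% = reference antagonist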
# Target sequence (O43613 whole entry, looked up): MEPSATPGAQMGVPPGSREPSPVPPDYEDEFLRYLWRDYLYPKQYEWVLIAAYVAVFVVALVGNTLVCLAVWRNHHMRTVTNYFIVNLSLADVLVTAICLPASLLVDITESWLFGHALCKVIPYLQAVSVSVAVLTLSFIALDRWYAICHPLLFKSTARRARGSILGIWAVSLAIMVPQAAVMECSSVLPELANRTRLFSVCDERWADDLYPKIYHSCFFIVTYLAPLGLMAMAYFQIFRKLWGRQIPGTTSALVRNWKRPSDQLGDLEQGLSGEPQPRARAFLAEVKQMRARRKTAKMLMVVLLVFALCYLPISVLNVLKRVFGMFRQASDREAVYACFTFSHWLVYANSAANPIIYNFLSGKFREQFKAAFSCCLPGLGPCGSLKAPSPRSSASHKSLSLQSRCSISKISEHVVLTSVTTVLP
# OX1R antag-2 – antagonists of human orexin 1 receptor | O43613 | CHO/OX1R cells, Fluo-8 calcium fluorescence, orexin A | inhibition, % at 5 µM | 330,000 tested, 0.43% active | AID 434989;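 active = inhibition above its plate's threshold, mean inhibition of all tested compounds on the plate plus 3 SD, cut at about 37% in these data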;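 note: 0% = orexin A challenge wells and 100% = SB-334867-A antagonist wells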
# TAAR1 ag – agonists of human TAAR1 | Q96RJ0 | CHO RD-HGA16 TAAR1, Fluo-8 calcium fluorescence; vehicle wells 0%, saturating PEA agonist 100% | activation, % at 3 µM | 360,000 tested, 0.99% active | AID 624467;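 active = activation above the mean activation of all test compounds in the run plus 3 SD, cut at about 38% in these data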
#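 System: CHO RD-HGA16 cells carrying human TAAR1 plus Gα16; Incubation: 17-24 h seeding, 75 min 37 °C dye, 30 min RT; Measured by: Fluo-8 fluorescence, 5 s baseline then 140 s kinetic read; Control set: DMSO and PEA EC100; Replication: single well for each compound.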
# GPR7 antag – human neuropeptides B/W receptor 1 antagonism | GPR7-expressing cells, fluorescence antagonist assay | inhibition, % at 4.4 µM | 290,000 tested, 1.1% active; in the data active = inhibition above about 16%, passing the limit was not always enough;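 note: cells stimulated with the agonist NPW; 0% = agonist with vehicle and 100% = vehicle without agonist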
# Target sequence (P48145 whole entry, looked up): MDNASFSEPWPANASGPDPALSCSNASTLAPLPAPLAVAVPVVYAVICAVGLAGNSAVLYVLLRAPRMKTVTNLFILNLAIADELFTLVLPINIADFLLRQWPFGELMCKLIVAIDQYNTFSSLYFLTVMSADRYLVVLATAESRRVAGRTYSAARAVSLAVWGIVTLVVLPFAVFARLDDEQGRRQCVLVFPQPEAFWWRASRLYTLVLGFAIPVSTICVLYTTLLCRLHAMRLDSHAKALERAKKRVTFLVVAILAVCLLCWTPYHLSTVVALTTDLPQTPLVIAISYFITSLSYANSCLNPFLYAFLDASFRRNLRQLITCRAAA
# CHO parental Ca – counter-screen: ATP calcium response change in parental CHO cells. inhibition, % at 5.6 µM. parental CHO-K1, ATP-induced calcium, Fluo-8 fluorescence. 330,000 tested, 0.63% active. AID 463079;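 active = inhibition above that plate's mean sample inhibition plus 3 SD, cut at about 26% in these data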;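 note: 0% = ATP-challenged DMSO wells and 100% = DMSO wells without ATP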
#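 Assay system – parental CHO cells · Reagent – ATP stimulus · Detection – intracellular calcium via Fluo-8 no-wash fluorescent dye · Evaluation – percent inhibition of ATP-evoked calcium rise, normalized to controls · Controls – ATP wells versus no-ATP DMSO wells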
# GPR7 antag conf – confirmation of human GPR7 antagonists | inhibition, % at 4.4 µM | GPR7-expressing cells, calcium fluorescence antagonist mode | 2,400 tested, 52% active | shares compounds with GPR7 antag | AID 1952; in the data active = inhibition above about 24%;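 note: stimulated with the GPR7 agonist NPW; 0% = agonist plus vehicle and 100% = vehicle alone without agonist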
# MCHR1 antagonist – antagonizes human MCHR1, a GPR7 antagonist counter-screen; shares compounds with GPR7 antag; MCHR1-expressing cells, fluorescence antagonist assay; inhibition, % at 4.4 µM; 2,400 tested, 62% active; AID 2148; in the data active = inhibition above about 22%;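 note: 0% = vehicle with agonist and 100% = vehicle without agonist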
# * hit, by the source's call; . = no result given.
SMILES,TAAR1 antagonist,OX1R antag-1,OX1R antag-2,TAAR1 ag,GPR7 antag,CHO parental Ca,GPR7 antag conf,MCHR1 antagonist
Cc1c(Cl)cccc1NC(=S)N1CCCN(Cc2ccccc2F)C1,9.2,3.3,25.2,12.2,-5.6,15.9,.,.
C[C@@H]1CN([C@@H](C)CO)C(=O)CCCn2nncc2CO[C@H]1CN(C)C(=O)Nc1ccc(-c2cccs2)cc1,-19.5,.,.,-1.2,.,.,.,.
COc1ccc(N2CCN(C(=O)NC(=O)c3ccc(Cl)cc3)CC2)cc1,-6.4,17.8,-4.8,-0.4,-14.3,-8.9,.,.
COc1cc(F)ccc1-c1csc(C(O)c2ccc(F)cc2)n1 (configuration not stated),-4.0,.,.,3.7,.,.,.,.
COC(=O)[C@]12C[C@H](CC(=O)NCCCN3CCCC3=O)C(=O)N(Cc3ccccc3)C1=C[C@H](C1CCCC1)O[C@@H]2C,0.9,.,.,-0.1,.,.,.,.
COc1ccc(-c2csc(NC(C)=O)n2)cc1OC,-0.5,12.2,-14.7,3.4,2.0,6.8,.,.
CC(=O)Nc1ccc2cc3ccc(NC(C)=O)cc3nc2c1,-7.3,31.6,-28.6,2.2,14.8*,-2.6,-7.6,-5.7
O=C(CN1C(=O)COc2ccccc21)N1CCOCC1,-5.4,9.5,1.4,2.7,32.0*,-12.5,-2.8,-1.0
CCNC(=O)OC[C@H]1O[C@H](C#Cc2ccc(C(C)(C)C)cc2)C=C[C@H]1O,-2.2,.,.,1.4,.,.,.,.
Cc1nc2ccccc2c2c1C(=O)N(c1ccc(C(=O)O)cc1)C2=O,12.7,5.2,-2.2,2.0,-11.0,14.2,.,.
N#Cc1ccc(/C=C/C(=O)c2cccnc2)cc1,-8.7,12.9,-11.0,5.5,-0.3,-0.9,.,.
O=C(COCc1ccccc1)N[C@@H](Cc1ccc(O)cc1)C(=O)O,10.6,4.0,-14.8,7.8,-16.1,-4.0,.,.
COc1ccc(S(=O)(=O)N2CCCCCC2)cc1C(=O)N(C)CC(=O)Nc1cc(C)ccc1C,-13.7,.,.,2.9,29.9*,.,18.9,20.2
CCc1c(C)nc(SCC(N)=O)c(C#N)c1C,-8.0,5.8,-6.9,1.5,-9.4,-11.9,.,.
CCOC(=O)C1CCN(c2ncnc3c2nnn3Cc2ccccc2Cl)CC1,-34.1,26.3,-15.2,0.6,21.6*,-20.1,26.5*,28.6*
CCC1CCCCN1S(=O)(=O)c1ccc(NC(=O)c2nc(S(C)(=O)=O)ncc2Cl)cc1 (configuration not stated),56.5*,52.8*,52.9*,5.8,74.2*,55.0*,90.4*,101.0*
Cc1cccc(C)c1N(CC(O)Cn1c2ccccc2c2ccccc21)S(C)(=O)=O (configuration not stated),19.0,31.7,13.5,9.0,28.9*,-8.8,37.4*,36.4*
Cc1ccc(N(CC(O)Cn2c3ccccc3c3ccccc32)S(C)(=O)=O)cc1 (configuration not stated),44.4,30.8,20.9,11.4,24.3*,-0.5,29.6*,44.5*
O=S(=O)(NCc1cccnc1)c1ccc2c(c1)OCCO2,-2.7,2.5,0.2,8.6,22.8*,-1.2,-18.8,17.5
Cc1ccc(F)c(S(=O)(=O)NC(=O)C2(C)CCN2C(=O)Cc2cccc3ccccc23)c1 (configuration not stated),-10.9,.,.,2.1,.,.,.,.
O=C1/C(=N\O)Cc2ccccc21,17.6,14.8,-3.4,6.8,27.3*,-8.3,6.3,-0.5
COc1ccc(OC(=O)c2ccc(OC)c(S(=O)(=O)N3CCOCC3)c2)cc1,22.4,.,.,11.2,-8.7,.,.,.
Cc1ccc(S(=O)(=O)NCCCNc2ccc([N+](=O)[O-])cc2)cc1,41.8,11.6,-13.4,4.3,41.2*,23.2,45.3*,70.7*
COc1ccc(CCN(C)CCc2ccc(OC)c(OC)c2)cc1OC,-15.2,14.6,-11.5,2.4,.,-10.4,.,.
C/C(=N\NC(=O)Cc1ccc([N+](=O)[O-])cc1)c1cccnc1,-22.0,.,.,1.1,22.7*,.,-0.1,16.1
SMILES,TAAR1 antagonist,OX1R antag-1,OX1R antag-2,TAAR1 ag,GPR7 antag,CHO parental Ca,GPR7 antag conf,MCHR1 antagonist
COc1ccc(CN(C(C)=O)c2cc(C)c([N+](=O)[O-])cc2OC)cc1OC,-6.2,.,.,0.2,.,.,.,.
Cc1ccccc1NC1=C(Cl)C(=O)OC1OC(=O)c1ccccc1C (configuration not stated),40.8,25.2,2.8,6.4,52.0*,61.2*,20.0,58.9*
Cc1ccc(Cl)cc1N1CCN(C(=O)C2CCC(=O)N(C3CCCCCC3)C2)CC1 (configuration not stated),-19.1,12.7,-13.8,2.9,25.9*,-8.8,36.6*,55.3*
COc1cccc(NC(=O)Nc2nc(-c3ccc(OC)c(OC)c3)cs2)c1,82.3*,71.5*,73.3*,28.3,74.5*,71.4*,91.7*,92.7*
CCOC(=O)Cn1c(=NC(=O)c2cc(-c3cccs3)nc3ccccc23)sc2cc(S(N)(=O)=O)ccc21,24.1,25.6,13.8,10.6,2.8,-4.8,.,.
CC(=O)N1c2ccc(S(=O)(=O)N3CCC(C(=O)Nc4cccc(Cl)c4)CC3)cc2CC1C (configuration not stated),-1.7,7.5,19.6,15.9,31.2*,13.9,20.9,47.1*
COc1ccc(CCNC(=O)C2CC(c3ccccc3F)=NO2)cc1 (configuration not stated),-0.5,14.0,-7.4,12.1,.,-14.4,.,.
COc1ccc(C(=O)c2[nH]c(N)c(C(=O)NCCc3c[nH]c4ccccc34)c2-c2ccc(Cl)c(F)c2)cc1,4.8,.,.,8.8,.,.,.,.
COc1ccc(NC(=O)/C(Cl)=C(/Cl)S(=O)Cc2ccc(Cl)cc2)cn1 (configuration not stated),51.7*,.,.,5.3,30.3*,.,80.5*,92.6*
COc1ccc(CN(C)C(=O)C23CC4CC(CC(Cl)(C4)C2)C3)c(OC)c1OC,1.3,14.3,-8.3,-2.3,24.8*,-2.9,-0.5,23.3*
CCN1/C(=C\C=C(C(C)=O)C(C)=O)Sc2ccccc21,10.1,72.5,3.2,26.9,-6.2,-6.7,.,.
COc1cccc(C(C)(O)c2nc(-c3ccc(OC)nc3)cs2)c1 (configuration not stated),7.0,.,.,1.6,.,.,.,.
COc1ccc(-c2nc(SCC(=O)NC3CCCCC3)n[nH]2)cc1,-14.5,.,.,9.6,23.0*,.,-22.2,34.6*
OC(CNC1Cc2ccccc2C1)COc1ccc(F)cc1 (configuration not stated),-4.3,1.2,-20.3,8.8,21.9*,-15.7,5.3,-3.7
CCCCC(O)(CCCC)C(=O)NN(C(=O)OC)c1ccc(C)cc1,-65.8,9.1,-27.6,-1.2,23.3*,-20.3,8.7,10.0
Cc1ccc(S(=O)(=O)/N=C2\C=C(NS(=O)(=O)c3ccccc3)C(=O)c3ccccc32)c(C)c1,-0.3,.,.,3.1,.,.,.,.
CCOC(=O)c1c(C)[nH]c(C)c1C(=O)CSc1nc2ccccc2c(=O)n1-c1ccc(F)cc1,35.9,18.8,-36.2,9.3,-9.1,-35.5,.,.
